Columns and labels:
[1] = Inhibition of recombinant full-length wild type Symbiobacterium thermophilum S1PL using RBM13 as fluorogenic substrate incubated for 1 hr
Summary of the method: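 StS1PL, expressed and purified in-house, used at 25 µg/mL final. Buffer: 1 mM potassium phosphate pH 7.2 with 100 mM NaCl, 1 mM EDTA, 1 mM DTT and 10 µM PLP. RBM13 at 125 µM final; 37 °C for 1 h. Stopped with MeOH, then glycine-NaOH pH 10.6 for 20 min at 37 °C. Umbelliferone read at ex/em 355/460 nm against a calibration curve. IC50 fitted from % activity vs log[I].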

[2] = biological target: T1, Sphingosine-1-phosphate lyase 1 (Homo sapiens, UniProt O95470); assay: Inhibition of recombinant human S1PL using RBM13 as fluorogenic substrate incubated for 1 hr
T1 sequence (O95470 whole entry): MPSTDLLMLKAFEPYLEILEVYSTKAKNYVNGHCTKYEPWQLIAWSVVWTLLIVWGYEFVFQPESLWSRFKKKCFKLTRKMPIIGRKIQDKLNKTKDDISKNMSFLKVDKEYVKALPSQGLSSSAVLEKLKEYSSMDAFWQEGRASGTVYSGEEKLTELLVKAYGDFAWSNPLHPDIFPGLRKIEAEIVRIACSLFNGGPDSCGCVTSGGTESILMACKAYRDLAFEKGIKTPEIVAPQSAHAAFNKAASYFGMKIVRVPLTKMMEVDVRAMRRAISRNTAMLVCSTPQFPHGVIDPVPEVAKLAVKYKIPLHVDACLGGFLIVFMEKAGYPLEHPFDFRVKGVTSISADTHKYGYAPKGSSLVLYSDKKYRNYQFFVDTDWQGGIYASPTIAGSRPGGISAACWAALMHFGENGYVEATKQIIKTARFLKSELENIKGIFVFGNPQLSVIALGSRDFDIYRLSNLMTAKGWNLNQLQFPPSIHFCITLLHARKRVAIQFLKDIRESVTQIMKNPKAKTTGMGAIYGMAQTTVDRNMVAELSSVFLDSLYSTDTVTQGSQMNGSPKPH
Summary of the method: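 Recombinant hS1PL at 3 µg/mL final in 100 mM HEPES pH 7.4 with 0.1 mM EDTA, 0.05% Triton X-100, 0.01% Pluronic F127 and 100 µM PLP. RBM13 at 125 µM final; 37 °C for 1 h. MeOH stop, then glycine-NaOH pH 10.6 for 20 min at 37 °C. Umbelliferone fluorescence at 355/460 nm, calibration curve. IC50 from % activity vs log[I].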

[3] = biological target: T1, Sphingosine-1-phosphate lyase 1; assay: Competitive inhibition of human S1PL using varying levels of RBM13 as substrate by Lineweaver-Burk plot analysis
[4] = biological target: T2, Sphingosine-1-phosphate lyase 1 (Mus musculus, UniProt Q8R0X7); assay: Inhibition of mouse liver microsomal S1PL using S1P as substrate incubated for 20 mins by ESI-LC/MS analysis; type: microsomes, Microsome
T2 sequence (Q8R0X7 whole entry): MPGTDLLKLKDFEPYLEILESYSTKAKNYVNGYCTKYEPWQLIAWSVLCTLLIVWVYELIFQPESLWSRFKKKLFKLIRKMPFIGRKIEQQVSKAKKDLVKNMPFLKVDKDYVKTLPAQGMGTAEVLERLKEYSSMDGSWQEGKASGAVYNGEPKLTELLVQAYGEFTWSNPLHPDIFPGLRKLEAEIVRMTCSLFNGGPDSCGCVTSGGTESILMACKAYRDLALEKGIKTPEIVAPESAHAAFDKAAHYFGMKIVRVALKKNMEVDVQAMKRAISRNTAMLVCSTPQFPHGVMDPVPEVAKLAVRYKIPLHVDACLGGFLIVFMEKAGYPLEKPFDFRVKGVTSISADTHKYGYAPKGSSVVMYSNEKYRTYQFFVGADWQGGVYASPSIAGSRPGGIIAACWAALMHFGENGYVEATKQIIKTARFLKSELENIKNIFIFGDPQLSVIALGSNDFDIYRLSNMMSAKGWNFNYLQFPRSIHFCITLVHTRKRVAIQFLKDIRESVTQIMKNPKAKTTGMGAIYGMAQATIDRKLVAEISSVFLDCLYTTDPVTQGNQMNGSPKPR

[5] = biological target: T3, Sphingosine-1-phosphate lyase 1 (Homo sapiens) (UniProt O95470); assay: Inhibition of recombinant human S1PL at 250 uM using RBM13 as fluorogenic substrate incubated for 1 hr relative to control
T3 sequence (whole entry): T1 sequence (O95470 whole entry)

[6] = tested on: Symbiobacterium thermophilum; assay: Inhibition of recombinant full-length wild type Symbiobacterium thermophilum S1PL at 250 uM using RBM13 as fluorogenic substrate incubated for 1 hr relative to control

Work on `CCCCCCCCCCCCCCC[C@@H](O)[C@H](COP(=O)(O)O)NCc1c(COP(=O)(O)O)cnc(C)c1O` yielded an IC50 [1] of 47 µM and an IC50 [2] of 81.1 µM.
Work on `CCCCCCCCCCCCCCC[C@H](O)[C@H](COP(=O)(O)O)N=[N+]=[N-]` yielded an IC50 [1] of 27.2 µM, a Ki [3] of 16.4 µM and an IC50 [2] of 21.8 µM.
`CCCCCCCCCCCCC/C=C/[C@H](O)[C@@H](COP(=O)(O)O)N=[N+]=[N-]` gave an IC50 [1] of 13.8 µM, a Ki [3] of 5.6 µM and an IC50 [2] of 5.2 µM.
With `CCCCCCCCc1ccc(CCC(N)(CO)CO)cc1` [FINGOLIMOD] the IC50 [4] was 52.4 µM.
`CCCCCCCCCCCCC/C=C/[C@@H](O)[C@H](COP(=O)(O)O)N=[N+]=[N-]` showed an IC50 [1] of 12.9 µM, a Ki [3] of 9.1 µM and an IC50 [2] of 10.1 µM.
Molecule `CCCCCCCCCCCCCCC[C@@H](O)[C@@H](COP(=O)(O)O)N=[N+]=[N-]` has an IC50 [1] of 24.3 µM, a Ki [3] of 36.7 µM and an IC50 [2] of 28.3 µM.
Work on `CCCCCCCCCCCCC/C=C/[C@@H](O)[C@@H](COP(=O)(O)O)N=[N+]=[N-]` yielded an IC50 [1] of 11.7 µM, a Ki [3] of 17.5 µM and an IC50 [2] of 22.9 µM.
Molecule `CCCCCCCCCCCCC/C=C/[C@H](O)[C@H](COP(=O)(O)O)N=[N+]=[N-]` has an IC50 [1] of 16 µM, a Ki [3] of 20.4 µM and an IC50 [2] of 28.8 µM.
Work on `CCCCCCCCCCCCCCC[C@@H](O)[C@H](COP(=O)(O)O)N=[N+]=[N-]` yielded an IC50 [1] of 25 µM, a Ki [3] of 19 µM and an IC50 [2] of 25.7 µM.
For `Cc1ncc(COP(=O)(O)O)c(CNCCOP(=O)(O)O)c1O`, the inhibition [5] was 20% and the inhibition [6] was 20%.
`CCCCCCCCCCCCC/C=C/[C@@H](O)[C@H](COP(=O)(O)O)NCc1c(COP(=O)(O)O)cnc(C)c1O` showed an IC50 [1] of 53.4 µM and an IC50 [2] of 89 µM.
For `CCCCCCCCCCCCCCC[C@H](O)[C@@H](COP(=O)(O)O)N=[N+]=[N-]`, the IC50 [1] was 25.7 µM, the Ki [3] was 6.3 µM and the IC50 [2] was 10.8 µM.

From ChEMBL document CHEMBL4715757, “Studies on the inhibition of sphingosine-1-phosphate lyase by stabilized reaction intermediates and stereodefined azido phosphates” (Eur J Med Chem, 2016)
